Experiments:
[1] = AUC (0 to t) in Sprague-Dawley rat at 5 mg/kg, po by LC/MS/MS analysis; format: ADME, organism-based; settings: in vivo
Method in brief: (§1)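 Male SD rats, 180–240 g, 3 per compound; single dose of 1 mg/kg iv or 5 mg/kg po, dosing volume 5 mL/kg. Blood was sampled from 2 min to 24 h and centrifuged at 4 °C. Plasma underwent protein precipitation, then LC/MS/MS in SRM mode with an internal standard. Parameters were derived by noncompartmental analysis.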

[2] = Inhibition of Sonic-induced hedgehog signalling in mouse NIH3T3 cells after 48 hrs by Gli-luciferase reporter assay; format: cell-based; settings: NIH3T3, 48 h
Method in brief: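 NIH3T3 cells stably carrying a Gli-luciferase reporter were kept in DMEM with 10% FBS and 1 µg/mL puromycin, then seeded at 2×10^4 cells/well overnight at 37 °C. Compounds at 0.05–300 nM (8 concentrations) were added in medium with 0.5% FBS and 0.7 µg/mL Sonic Hh agonist, n=4 wells, for 48 h. Readout was the Firefly/Renilla luciferase ratio in lysates.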

[3] = Mean resident time (0 to t) in Sprague-Dawley rat at 5 mg/kg, po by LC/MS/MS analysis; format: ADME, organism-based; settings: in vivo; method in brief: as §1
[4] = Mean resident time (0 to t) in Sprague-Dawley rat at 1 mg/kg, iv by LC/MS/MS analysis; format: ADME, organism-based; settings: in vivo; method in brief: as §1
[5] = Clearance in Sprague-Dawley rat at 1 mg/kg, iv by LC/MS/MS analysis; format: ADME, organism-based; settings: in vivo; method in brief: as §1
[6] = Clearance in Sprague-Dawley rat at 5 mg/kg, po by LC/MS/MS analysis; format: ADME, organism-based; settings: in vivo; method in brief: as §1
[7] = Apparent volume of distribution in Sprague-Dawley rat at 1 mg/kg, iv by LC/MS/MS analysis; settings: in vivo
[8] = system: Rattus norvegicus; test: Apparent volume of distribution in Sprague-Dawley rat at 5 mg/kg, po by LC/MS/MS analysis; settings: in vivo
[9] = AUC (0 to t) in Sprague-Dawley rat at 1 mg/kg, iv by LC/MS/MS analysis; format: ADME, organism-based; settings: in vivo
Method in brief: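 Male SD rats, 3 per compound, 180–240 g, single iv dose at 1 mg/kg, dosing volume 5 mL/kg. Blood sampled at 2, 5, 15, 30 min and 1, 2, 4, 6, 8, 10, 24 h, then centrifuged at 4 °C. Plasma protein-precipitated and analysed by LC/MS/MS in SRM mode with internal standard. AUC(0-t) obtained by noncompartmental analysis.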

[10] = Half life in Sprague-Dawley rat at 5 mg/kg, po by LC/MS/MS analysis; format: ADME, organism-based; settings: in vivo; method in brief: as §1
[11] = Cmax in Sprague-Dawley rat at 1 mg/kg, iv by LC/MS/MS analysis; format: ADME, organism-based; parameters: dose 1 mg/kg, route intravenous; settings: in vivo; method in brief: as §1
[12] = Half life in Sprague-Dawley rat at 1 mg/kg, iv by LC/MS/MS analysis; format: ADME, organism-based; settings: in vivo; method in brief: as §1
[13] = Cmax in Sprague-Dawley rat at 5 mg/kg, po by LC/MS/MS analysis; format: ADME, organism-based; parameters: dose 5 mg/kg, route oral; settings: in vivo; method in brief: as §1
[14] = Oral bioavailability in Sprague-Dawley rat at 5 mg/kg; format: ADME, organism-based; settings: in vivo; method in brief: as §1
[15] = system: Mus musculus; test: Toxicity in BALB/C mouse xenografted with human LS174T cells assessed as mortality at 75 mg/kg, bid administered for 10 days; format: organism-based; settings: in vivo, 240 h
Method in brief: (§2)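 Male BALB/C nude mice (18–20 g) kept under SPF conditions. LS-174T cells at 2.5×10^7 cells/mL injected subcutaneously into the right flank. Once tumors reached about 100 mm3, mice were randomized to groups of 6 (vehicle group n = 9) and dosed orally once or twice daily for 10 days. Controls received solvent. Body weight and tumor volume were measured twice weekly and deaths recorded.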

[16] = system: LS174T; test: Antiproliferative activity against human LS174T cells after 72 hrs by CellTiter-Glo luminescent cell viability assay; format: functional, cell-based
Method in brief: (§3)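 Cells were grown in DMEM with 10% FBS, seeded at a density suited to each line, and left 24 h at 37 °C. Compounds were prepared in DMSO, diluted in medium over a concentration series starting at 100 µM, and applied for 72 h. CellTiter-Glo reagent was added for 30 min at room temperature before reading luminescence. IC50 came from four-parameter curve fitting.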

[17] = Antiproliferative activity against human BxPC3 cells after 72 hrs by CellTiter-Glo luminescent cell viability assay; format: functional, cell-based; settings: BXPC-3, 72 h; method in brief: as §3
[18] = system: LS174T; test: Antitumor activity against human LS174T cells xenografted in BALB/C mouse assessed as tumor weight inhibition at 75 mg/kg, bid administered for 10 days measured twice per week; format: functional; settings: 240 h, read-out: TGI
Method in brief: (§4)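 Male BALB/c nude mice, 18–20 g, kept under SPF conditions. LS-174T cells at 2.5×10^7 cells/mL were injected s.c. into the right flank, and tumors were grown to about 100 mm3. Mice were randomized, n=6 treated and n=9 vehicle. Oral dosing ran qd or bid for 10 days; vehicle controls got the same volume of solvent. Tumor volume = length×width²/2, measured twice weekly. IR = (control − treated)/control for tumor weight or volume at day 10.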

[19] = Antiproliferative activity against human PC3 cells after 72 hrs by CellTiter-Glo luminescent cell viability assay; format: functional, cell-based; settings: PC-3, 72 h; method in brief: as §3
[20] = system: LS174T; test: Antitumor activity against human LS174T cells xenografted in BALB/C mouse assessed as tumor weight inhibition at 150 mg/kg, qd administered for 10 days measured twice per week; format: functional; settings: 240 h, read-out: TGI; method in brief: as §4
[21] = system: Mus musculus; test: Toxicity in BALB/C mouse xenografted with human LS174T cells assessed as loss of body weight at 37.5 to 150 mg/kg, qd administered for 10 days measured twice per week; format: organism-based; settings: in vivo, 240 h; method in brief: as §2
[22] = system: LS174T; test: Antitumor activity against human LS174T cells xenografted in BALB/C mouse assessed as tumor weight inhibition at 75 mg/kg, qd administered for 10 days measured twice per week; format: functional; settings: 240 h, read-out: TGI; method in brief: as §4
[23] = system: LS174T; test: Antitumor activity against human LS174T cells xenografted in BALB/C mouse assessed as tumor volume inhibition at 75 mg/kg, bid administered for 10 days measured twice per week; settings: 240 h, read-out: TGI
[24] = system: LS174T; test: Antitumor activity against human LS174T cells xenografted in BALB/C mouse assessed as tumor volume inhibition at 150 mg/kg, qd administered for 10 days measured twice per week; format: functional; settings: 240 h, read-out: TGI; method in brief: as §4
[25] = system: LS174T; test: Antitumor activity against human LS174T cells xenografted in BALB/C mouse assessed as tumor volume inhibition at 75 mg/kg, qd administered for 10 days measured twice per week; format: functional; settings: 240 h, read-out: TGI; method in brief: as §4
[26] = system: Mus musculus; test: Toxicity in BALB/C mouse xenografted with human LS174T cells assessed as loss of body weight at 75 mg/kg, bid administered for 10 days measured twice per week; format: organism-based; settings: in vivo, 240 h; method in brief: as §2
[27] = system: LS174T; test: Antitumor activity against human LS174T cells xenografted in BALB/C mouse assessed as tumor weight inhibition at 37.5 mg/kg, qd administered for 10 days measured twice per week; format: functional; settings: 240 h, read-out: TGI; method in brief: as §4
[28] = system: Mus musculus; test: Toxicity in BALB/C mouse xenografted with human LS174T cells assessed as mortality at 37.5 to 150 mg/kg, qd administered for 10 days; format: organism-based; settings: in vivo, 240 h; method in brief: as §2
[29] = system: LS174T; test: Antitumor activity against human LS174T cells xenografted in BALB/C mouse assessed as tumor volume inhibition at 37.5 mg/kg, qd administered for 10 days measured twice per week; format: functional; settings: 240 h, read-out: TGI; method in brief: as §4

| SMILES | AUC(0-t) [1] [ng·h/mL] | IC50 [2] [nM] | MRT last [3] [h] | MRT last [4] [h] | clearance [5] [mL/min/kg] | CL/F [6] [mL/min/kg] | Vd [7] [L/kg] | AUC(0-t) [9] [ng·h/mL] | half-life [10] [h] | Cmax [11] [ng/mL] | half-life [12] [h] | Cmax [13] [ng/mL] | also measured |
| --- | --- | --- | --- | --- | --- | --- | --- | --- | --- | --- | --- | --- | --- |
| Cc1ccc(CN2CCOCC2)cc1NC(=O)c1ccc(Nc2ncc(F)c(-c3ccc(OC(F)(F)F)cc3)n2)cn1 | 923 | 1.14 | 7.74 | 4.23 | 8.37 | 80.8 | 6.28 | 1890 | 7.24 | 3140 | 8.85 | 86.6 | Vd(app) [8]: 50.45546 L/kg |
| Cc1ccc(CN2CCOCC2)cc1NC(=O)c1ccc(Nc2ncc(C3CC3)c(-c3ccc(OC(F)(F)F)cc3)n2)cc1 |  | 11.9 |  |  |  |  |  |  |  |  |  |  |  |
| Cc1ccc(CN2CCCC2)cc1NC(=O)c1ccc(Nc2nccc(-c3ccc(OC(F)(F)F)cc3)n2)cc1 |  | 1.83 |  |  |  |  |  |  |  |  |  |  |  |
| Cc1ccc(CN2CCN(C)CC2)cc1NC(=O)c1ccc(Nc2nccc(-c3ccc(OC(F)(F)F)cc3)n2)cc1 |  | 0.97 |  |  |  |  |  |  |  |  |  |  |  |
| Cc1ccc(CN2CCN(C)CC2)cc1NC(=O)c1ccc(Nc2ncc(F)c(-c3ccc(OC(F)(F)F)cc3)n2)cc1 |  | 2.84 |  |  |  |  |  |  |  |  |  |  |  |
| CS(=O)(=O)c1ccc(C(=O)Nc2ccc(Cl)c(-c3ccccn3)c2)c(Cl)c1 [VISMODEGIB] | 22400 | 7.2 | 3.93 |  |  | 4.68 |  |  | 2.46 |  |  | 3640 | bioavailability [14]: > 100%; Activity [15]: Non-toxic; IC50 [16]: 45800 nM; IC50 [17]: 48000 nM; inhibition in vivo at 75 mg/kg [18]: 11.8%; IC50 [19]: 66800 nM |
| O=C(Nc1cccc(CN2CCOCC2)c1)c1ccc(Nc2nccc(-c3ccc(OC(F)(F)F)cc3)n2)cc1 |  | 0.56 |  | 1.53 | 21.5 |  | 6.33 | 769 |  | 915 | 3.59 |  |  |
| Cc1ccc(CN2CCOCC2)cc1NC(=O)c1ccc(Nc2nccc(-c3ccc(OC(F)(F)F)cc3)n2)cc1 | 6220 | 0.89 | 6.98 | 4.22 | 6.69 | 12.3 | 2.87 | 2440 | 6.68 | 1200 | 4.96 | 635 | inhibition in vivo at 150 mg/kg [20]: 21.1%; bioavailability [14]: 42%; Activity [21]: Non-toxic; Activity [15]: Non-toxic; inhibition in vivo at 75 mg/kg [22]: 9.9%; inhibition in vivo at 75 mg/kg [23]: 42.9%; inhibition in vivo at 150 mg/kg [24]: 38.9%; inhibition in vivo at 75 mg/kg [25]: 23.2%; Activity [26]: Non-toxic; Vd(app) [8]: 7.12872 L/kg; IC50 [16]: 12200 nM; IC50 [17]: 35400 nM; inhibition in vivo at 37.5 mg/kg [27]: 10.2%; Activity [28]: Non-toxic; inhibition in vivo at 75 mg/kg [18]: 23.3%; inhibition in vivo at 37.5 mg/kg [29]: 33%; IC50 [19]: 14800 nM |
| CCN(CC)Cc1ccc(C)c(NC(=O)c2ccc(Nc3ncc(F)c(-c4ccc(OC(F)(F)F)cc4)n3)cc2)c1 |  | 2.56 |  |  |  |  |  |  |  |  |  |  |  |

Reference: ChEMBL document CHEMBL3763021 (Eur J Med Chem, 2016)
